Activity calls are given as the source filed them. The calls are words filed in the database; no cut-off is given here.
What was measured:
PC-3 [1] = experiment: Induction of ROS generation in human PC-3 cells at 0.05 uM measured after 30 mins by CellROX reagent based flow cytometry; assay type: functional, cell-based
Method in brief: (§1)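 PC3 seeded 1×10^5 per well in 6-well plates, after 24 h treated together with CellROX green (5 μM final) for 30 min at 37 °C; 0.1% DMSO negative control, 1 mM H2O2 positive control. Cells collected and CellROX-positive fraction measured by flow cytometry.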

PC-3 [2] = experiment: Cytotoxicity against human PC-3 cells assessed as reduction in cell viability at 0.05 uM measured after 24 hrs in presence of antioxidant N-acetyl-L-cysteine by SRB assay; assay type: functional, cell-based
Method in brief: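 SRB assay: PC3 seeded 1×10^4 per well, after 24 h exposed 24 h at 37 °C, 5% CO2 with or without 1 mM N-acetyl-L-cysteine; vehicle 0.1% DMSO. Fixed with 15% TCA at 4 °C for 1 h, dried, stained 0.4% sulforhodamine B, dye solubilized in 10 mM Tris, absorbance 540 nm; ANOVA/Tukey.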

PC-3 [3] = experiment: Induction of apoptosis in human PC-3 cells assessed as effect on BAX gene expression at 0.05 uM measured after 3 hrs by qPCR analysis; assay type: functional, cell-based
Method in brief: (§2)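 Seeded 1×10^5 cells per well in 6-well plates; PC3 treated 3 h. Total RNA extracted, qPCR; each target normalized to reference gene (β-actin) by efficiency-corrected ΔΔCt (Pfaffl) against a control calibrator sample, efficiencies from amplification profiles. Mean ± SEM of four independent experiments.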

PC-3 [4] = experiment: Induction of morphological changes in human PC-3 cells assessed as loss of adhesion at 0.05 uM measured after 24 hrs in presence of antioxidant N-acetyl-L-cysteine by phase contrast microscopy; assay type: functional, cell-based
Method in brief: (§3)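 PC3 cells were seeded at 1×10^5 per well in 6-well plates and treated after 24 h, with or without 1 mM N-acetyl-L-cysteine. The same observation field was imaged by phase contrast microscopy at 1, 2, 3, 4 and 24 h. DMSO vehicle served as control.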

PC-3 [5] = experiment: Cell cycle arrest in human PC-3 cells assessed as reduction in cell accumulation at G0/G1 phase in presence of antioxidant N-acetyl-L-cysteine at 0.05 uM measured after 3 hrs by propidium iodide staining based flow cytometry; assay type: functional
Method in brief: (§4)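 PC3 cells seeded 1×10^5 per well in 6-well plates, exposed 3 h, with or without 1 mM N-acetyl-L-cysteine pretreatment; vehicle 0.1% DMSO. Harvested with trypsin-EDTA, fixed in 75% ethanol in PBS at 4 °C for 30 min, stained 1 h with RNase (1.5 mg mL^-1) and propidium iodide (90 μg mL^-1); DNA content by flow cytometry. Phase fractions compared with control by ANOVA/Tukey.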

PC-3 [6] = experiment: Cell cycle arrest in human PC-3 cells assessed as increase in cell accumulation at G2/M phase in presence of antioxidant N-acetyl-L-cysteine at 0.05 uM measured after 3 hrs by propidium iodide staining based flow cytometry; assay type: functional; method in brief: as §4
PC-3 [7] = experiment: Induction of morphological changes in human PC-3 cells assessed as loss of adhesion at 0.05 uM measured after 24 hrs by phase contrast microscopy; assay type: functional, cell-based; method in brief: as §3
PC-3 [8] = experiment: Cytotoxicity against human PC-3 cells assessed as cell growth inhibition at 0.05 uM measured after 48 hrs by CCK-8 assay relative to control; assay type: functional; settings: read-out: GI
Method in brief: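 PC3 at 1×10^4 cells per well attached 24 h, pretreated 1 h with carboxy-PTIO (0, 0.50, 3.13, 6.25, 12.50, 25, 50 μM), then compound added for 48 h; washed three times with PBS, growth read by CCK-8 as percent inhibition versus control cells; two experiments in triplicate.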

PC-3 [9] = experiment: Induction of morphological changes in human PC-3 cells assessed as cell rounding at 0.05 uM measured after 24 hrs in presence of antioxidant N-acetyl-L-cysteine by phase contrast microscopy; assay type: functional, cell-based; method in brief: as §3
PC-3 [10] = experiment: Induction of DNA damage in human PC-3 cells assessed as increase in phosphorylated gamma-H2AX expression at 0.24 uM measured after 6 hrs by DAPI staining based confocal laser scanning microscopy; assay type: functional, cell-based
Method in brief: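 γ-H2AX immunostaining: PC3 on coverslips (1×10^5 cells), serum-starved 18 h, then treated (methods state 1 h; legend states 6 h); fixed 3.7% formaldehyde, permeabilized 0.25% Triton X-100, blocked 3% albumin, anti-phospho-H2A.X Ser139 (1:500) then Alexa Fluor 488 secondary, DAPI nuclei; confocal, 500 cells per slide, three experiments; UVC 20 min positive control.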

PC-3 [11] = experiment: Induction of apoptosis in human PC-3 cells assessed as viable cells at 0.24 uM measured after 6 hrs by Alexa Fluor 488-annexin V/propidium iodide staining based flow cytometry (reference value: 89.37%); assay type: functional; settings: read-out: Activity
PC-3 [12] = experiment: Cell cycle arrest in human PC-3 cells assessed as reduction in cell accumulation at G0/G1 phase at 0.24 uM measured after 3 hrs by propidium iodide staining based flow cytometry; assay type: functional; method in brief: as §4
PC-3 [13] = experiment: Cell cycle arrest in human PC-3 cells assessed as reduction in cell accumulation at G0/G1 phase in presence of antioxidant N-acetyl-L-cysteine at 0.24 uM measured after 3 hrs by propidium iodide staining based flow cytometry; assay type: functional; method in brief: as §4
PC-3 [14] = experiment: Cell cycle arrest in human PC-3 cells assessed as down regulation of c-Myc gene expression at 0.24 uM measured after 3 hrs by qPCR analysis; assay type: functional, cell-based; method in brief: as §2
PC-3 [15] = experiment: Cell cycle arrest in human PC-3 cells assessed as down regulation of cyclin D1 expression at 0.24 uM measured after 3 hrs by Western blot analysis; assay type: functional, cell-based
Method in brief: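 Western blot: PC3 seeded 1×10^7 per 100 mm dish, treated 3 h or 6 h, lysed in RIPA with protease/phosphatase inhibitors; 50 μg protein on 12% SDS-PAGE, PVDF transfer, 5% milk block, anti-cyclin D1 (1:1000) overnight at 4 °C, HRP anti-rabbit secondary, β-actin loading control, ECL detection and band densitometry; two independent experiments.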

PC-3 [16] = experiment: Induction of ROS generation in human PC-3 cells at 0.24 uM measured after 30 mins by CellROX reagent based flow cytometry; assay type: functional, cell-based; method in brief: as §1
PC-3 [17] = experiment: Cell cycle arrest in human PC-3 cells assessed as increase in cell accumulation at sub-G1 phase at 0.24 uM measured after 3 hrs in presence of antioxidant N-acetyl-L-cysteine by propidium iodide staining based flow cytometry; assay type: functional; method in brief: as §4

| Compound | Activity (PC-3 [1]) | Activity (PC-3 [2]) | Activity (PC-3 [3]) | Activity (PC-3 [4]) | Activity (PC-3 [5]) | Activity (PC-3 [6]) | Activity (PC-3 [7]) | inhibition of growth at 0.05 µM (PC-3 [8]) [%] | Activity (PC-3 [9]) | Activity (PC-3 [10]) | viability at 0.24 µM (PC-3 [11]) [%] | Activity (PC-3 [12]) | Activity (PC-3 [13]) | Activity (PC-3 [14]) | Activity (PC-3 [15]) | Activity (PC-3 [16]) | Activity (PC-3 [17]) |
| --- | --- | --- | --- | --- | --- | --- | --- | --- | --- | --- | --- | --- | --- | --- | --- | --- | --- |
| COc1cc(/C=C/C(=O)N2CCC=CC2=O)cc(OC)c1OCCCCCCCCCCCCOc1no[n+]([O-])c1S(=O)(=O)c1ccccc1 | Active | inactive | inactive | inactive | Active | Active | Active; Partial Loss Of Adhesion Observed | 65 | inactive | – | – | – | – | – | – | – | – |
| COc1cc(/C=C/C(=O)N2CCC=CC2=O)cc(OC)c1OCCCOc1no[n+]([O-])c1S(=O)(=O)c1ccccc1 | – | – | – | – | – | – | – | – | – | Active | 48.6 | Active; Significant Reduction Observed | Active | Active | Active | Active | inactive |
